Measurements taken from paper PMC11995402 (ACS infectious diseases, 2025).
≈ marks a conversion by molar mass, not a printed value. Read-outs that look alike come from different tables or passages of the source.

How the values were obtained:
T. muris [1] = tested on: T. muris; design: species or system mice; conditions: mouse, in vivo, po, 100 mg/kg/day
GSG2 (haspin) = biological target: T1, GSG2 (haspin) (Homo sapiens, UniProt Q8TF76); experiment: SelectScreen kinase panel, GSG2; type: biochemical; conditions: 500 nM
T1 sequence (Q8TF76 1-798): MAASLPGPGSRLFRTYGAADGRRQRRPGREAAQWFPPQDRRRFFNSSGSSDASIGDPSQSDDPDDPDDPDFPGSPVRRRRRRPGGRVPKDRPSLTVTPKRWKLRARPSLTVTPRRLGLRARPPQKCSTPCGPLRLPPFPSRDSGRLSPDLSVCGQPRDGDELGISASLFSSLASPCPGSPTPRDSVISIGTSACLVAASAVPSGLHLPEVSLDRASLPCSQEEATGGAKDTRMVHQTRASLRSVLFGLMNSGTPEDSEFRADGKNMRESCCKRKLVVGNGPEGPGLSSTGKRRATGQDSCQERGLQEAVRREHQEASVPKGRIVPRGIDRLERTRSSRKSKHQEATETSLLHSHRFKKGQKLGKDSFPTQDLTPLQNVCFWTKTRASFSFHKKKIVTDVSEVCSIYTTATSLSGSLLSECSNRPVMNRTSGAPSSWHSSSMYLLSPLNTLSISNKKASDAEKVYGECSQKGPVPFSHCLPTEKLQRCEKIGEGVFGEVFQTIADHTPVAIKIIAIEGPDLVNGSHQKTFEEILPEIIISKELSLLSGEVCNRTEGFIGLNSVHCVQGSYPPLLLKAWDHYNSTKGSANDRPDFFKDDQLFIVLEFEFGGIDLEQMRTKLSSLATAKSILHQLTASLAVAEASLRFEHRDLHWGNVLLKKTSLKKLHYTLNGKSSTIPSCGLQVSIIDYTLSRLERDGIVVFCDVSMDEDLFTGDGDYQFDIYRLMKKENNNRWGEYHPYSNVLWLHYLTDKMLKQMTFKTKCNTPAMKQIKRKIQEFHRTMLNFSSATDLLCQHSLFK

HepG2 cells = experiment: HepG2 MTT viability assay; conditions: read-out: HEPG2 cells CC50 μM (95% CI) 24 h; MTT viability, 24 h
[2] = kinetic solubility in simulated gastric and intestinal fluid; type: physicochemical
MAPK15 (ERK7) = biological target: T2, MAPK15 (ERK7) (Homo sapiens, UniProt Q8TD08); experiment: SelectScreen kinase panel, MAPK15; type: biochemical; conditions: 500 nM
T2 sequence (Q8TD08 1-544): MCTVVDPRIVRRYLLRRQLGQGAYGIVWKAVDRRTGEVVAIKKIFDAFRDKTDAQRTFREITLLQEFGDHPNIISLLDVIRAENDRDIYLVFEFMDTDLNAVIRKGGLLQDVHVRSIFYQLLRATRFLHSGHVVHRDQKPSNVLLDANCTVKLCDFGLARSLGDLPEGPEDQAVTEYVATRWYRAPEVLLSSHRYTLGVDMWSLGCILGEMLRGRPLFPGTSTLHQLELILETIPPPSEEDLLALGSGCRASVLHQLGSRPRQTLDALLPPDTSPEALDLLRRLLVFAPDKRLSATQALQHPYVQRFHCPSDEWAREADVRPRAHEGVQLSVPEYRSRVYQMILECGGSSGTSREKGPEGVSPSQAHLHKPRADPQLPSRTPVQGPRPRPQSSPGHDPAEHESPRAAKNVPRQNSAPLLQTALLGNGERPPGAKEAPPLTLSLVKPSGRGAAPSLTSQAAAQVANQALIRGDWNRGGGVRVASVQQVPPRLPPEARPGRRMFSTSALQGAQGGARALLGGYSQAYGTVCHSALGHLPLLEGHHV

MYLK4 = biological target: T3, MYLK4 (Homo sapiens, UniProt Q86YV6); experiment: SelectScreen kinase panel, MYLK4; type: biochemical; conditions: 500 nM
T3 sequence (Q86YV6 1-388): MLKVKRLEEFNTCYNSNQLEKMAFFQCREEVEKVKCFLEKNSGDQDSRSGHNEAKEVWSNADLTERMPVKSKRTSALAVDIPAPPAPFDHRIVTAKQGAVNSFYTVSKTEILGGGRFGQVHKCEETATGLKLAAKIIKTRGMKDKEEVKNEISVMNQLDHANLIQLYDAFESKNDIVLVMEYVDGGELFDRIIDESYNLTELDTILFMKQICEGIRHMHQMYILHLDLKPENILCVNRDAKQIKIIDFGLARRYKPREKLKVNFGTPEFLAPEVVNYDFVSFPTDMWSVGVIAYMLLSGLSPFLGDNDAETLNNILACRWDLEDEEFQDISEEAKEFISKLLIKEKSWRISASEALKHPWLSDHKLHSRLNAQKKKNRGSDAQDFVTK

MDR1-MDCK II cells = conditions: MDCK-MDR1
T. muris [3] = experiment: adult whipworm whole-worm motility inhibition assay; type: cell-based, Trichuris muris; conditions: for IC50: motility
AAK1 = AAK1 (Homo sapiens, UniProt Q2M2I8); experiment: SelectScreen kinase panel, AAK1; type: biochemical; conditions: 500 nM
AAK1, sequence (Q2M2I8 whole entry): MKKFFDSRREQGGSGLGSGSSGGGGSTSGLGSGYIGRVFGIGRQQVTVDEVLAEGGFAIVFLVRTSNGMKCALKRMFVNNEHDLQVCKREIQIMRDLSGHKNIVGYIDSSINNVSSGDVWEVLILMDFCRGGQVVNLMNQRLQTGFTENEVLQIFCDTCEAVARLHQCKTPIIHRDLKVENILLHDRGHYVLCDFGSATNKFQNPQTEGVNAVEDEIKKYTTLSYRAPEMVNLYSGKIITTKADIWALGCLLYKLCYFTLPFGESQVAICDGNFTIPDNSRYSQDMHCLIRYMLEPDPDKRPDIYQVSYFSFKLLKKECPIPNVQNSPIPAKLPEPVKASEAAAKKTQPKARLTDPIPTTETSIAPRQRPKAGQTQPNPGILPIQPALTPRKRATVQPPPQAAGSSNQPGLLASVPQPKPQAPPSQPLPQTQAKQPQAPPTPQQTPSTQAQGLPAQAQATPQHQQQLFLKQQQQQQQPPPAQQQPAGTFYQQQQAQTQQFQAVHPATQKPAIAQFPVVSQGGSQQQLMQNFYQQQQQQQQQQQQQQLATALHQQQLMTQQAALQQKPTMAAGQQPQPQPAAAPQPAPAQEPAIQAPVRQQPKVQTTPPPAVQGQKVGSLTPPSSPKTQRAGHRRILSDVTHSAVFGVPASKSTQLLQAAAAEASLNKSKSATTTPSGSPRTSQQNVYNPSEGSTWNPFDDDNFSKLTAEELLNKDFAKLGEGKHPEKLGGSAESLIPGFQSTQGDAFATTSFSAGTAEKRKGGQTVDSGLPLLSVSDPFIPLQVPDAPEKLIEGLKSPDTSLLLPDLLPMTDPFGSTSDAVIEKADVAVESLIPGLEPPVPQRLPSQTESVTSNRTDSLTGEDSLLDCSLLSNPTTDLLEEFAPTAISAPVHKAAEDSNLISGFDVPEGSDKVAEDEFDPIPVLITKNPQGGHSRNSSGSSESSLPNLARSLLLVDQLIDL

whipworms = experiment: whipworm motility recovery after drug removal; type: cell-based; conditions: 60 μM for 24 h, motility recorded 4 and 24 h after removal
Outline: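 Adult T. muris harvested 35 days post-inoculation from Stat6−/− mice, one worm per well in RPMI 1640 (pH 7.2) with 5% FBS, penicillin, streptomycin and amphotericin, at 37 °C and 5% CO2. Worms were exposed to test compound for 24 h, washed, and moved to fresh drug-free medium. Motility inhibition was scored relative to DMSO (0%) after exposure and again 4 and 24 h later.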

A. ceylanicum [4] = experiment: in vivo efficacy in A. ceylanicum-infected hamsters; conditions: 100 mg/kg/day for three days, oral
A. ceylanicum [5] = experiment: adult hookworm whole-worm motility inhibition assay; type: cell-based, Ancylostoma ceylanicum; conditions: motility
STK17A = biological target: T4, STK17A (Homo sapiens, UniProt Q9UEE5); experiment: SelectScreen kinase panel, STK17A; type: biochemical; conditions: 500 nM
T4 sequence (Q9UEE5 1-414): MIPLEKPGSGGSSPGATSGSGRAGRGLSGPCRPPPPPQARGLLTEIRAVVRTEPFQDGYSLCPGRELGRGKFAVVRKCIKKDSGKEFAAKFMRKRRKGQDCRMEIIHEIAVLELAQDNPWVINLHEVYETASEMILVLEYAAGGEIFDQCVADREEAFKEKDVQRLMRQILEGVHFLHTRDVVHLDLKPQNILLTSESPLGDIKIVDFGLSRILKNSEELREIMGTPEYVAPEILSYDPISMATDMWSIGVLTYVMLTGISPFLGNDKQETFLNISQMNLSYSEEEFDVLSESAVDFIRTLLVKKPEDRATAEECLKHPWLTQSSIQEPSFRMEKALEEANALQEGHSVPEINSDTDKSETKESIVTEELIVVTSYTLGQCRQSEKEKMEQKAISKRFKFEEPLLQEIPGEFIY

PIM-3 = PIM-3 (Homo sapiens, UniProt Q86V86); experiment: SelectScreen kinase panel, PIM-3; type: biochemical; conditions: 500 nM

Compound: CN1CCCN(C(=O)c2cccc(-c3ccc(/C=C4/C(=O)Nc5ccc(Cl)cc54)o3)c2)CC1 [CX-6258]
- health, vitality and body weight of treated animals (T. muris [1]): did not affect the visually observed health and vitality of treated animals, nor were any changes in body weight
- kinase inhibition GSG2 (haspin) (GSG2 (haspin)): over 80%
- CC50 (HepG2 cells): 37.5 µM
- kinetic solubility μM ([2]; SGF (pH = 1.2)): 151 µM (≈ 69.8 µg/mL)
- kinetic solubility μg/mL ([2]; SGF (pH = 1.2)): 69.7 µg/mL (≈ 151 µM)
- times more soluble in SGF than in SIF ([2]; SGF pH 1.2 versus SIF pH 6.8): approximately 30 times
- kinetic solubility μM ([2]; SIF (pH = 6.8)): 5.05 µM (≈ 2.33 µg/mL)
- kinetic solubility μg/mL ([2]; SIF (pH = 6.8)): 2.33 µg/mL (≈ 5.04 µM)
- kinase inhibition MAPK15 (ERK7) (MAPK15 (ERK7)): over 80%
- kinase inhibition MYLK4 (MYLK4): over 80%
- Rank Papp (MDR1-MDCK II cells): low
- mean Papp A to B (MDR1-MDCK II cells): 0.049 10^−6 cm/s
- mean Papp B to A (MDR1-MDCK II cells): 0.0897 10^−6 cm/s
- mean solution recovery % A to B (MDR1-MDCK II cells): 5.4%
- mean solution recovery % B to A (MDR1-MDCK II cells): 20.2%
- worm motility inhibition (in words) (T. muris [3]; adult T. muris, 30 μM (Figure 1)): excellent inhibition
- motility inhibition (T. muris [3]; adult T. muris, 30 μM, relative to DMSO controls): 100%
- IC50 (T. muris [3]; read-out: T. muris IC50 μM (95% CI) 24 h, 24 h): 17.8 µM
- IC50 (T. muris [3]; read-out: T. muris IC50 μM (95% CI) 48 h, 48 h): 14.7 µM
- kinase inhibition AAK1 (AAK1): over 80%
- recovery of whipworm motility after removing the drug (whipworms): no recovery in whipworm motility
- reduction of egg number or worm burden (in words) (A. ceylanicum [4]): did not reduce egg number or worm burden
- IC50 (A. ceylanicum [5]; read-out: A. ceylanicum IC50 μM (95% CI) 24 h, 24 h): 31.6 µM
- IC50 (A. ceylanicum [5]; read-out: A. ceylanicum IC50 μM (95% CI) 48 h, 48 h): 5.5 µM
- kinase inhibition STK17A (STK17A): over 80%
- kinase inhibition PIM-3 (PIM-3): over 80%
